Source: ChEMBL document CHEMBL4513216, “Probing the Open Global Health Chemical Diversity Library for Multistage-Active Starting Points for Next-Generation Antimalarials” (ACS Infect Dis, 2020)

Assay: Toxicity liver stage against HepG2, at 10uM
Type: cell-based
Design: test concentration 10 uM, cell line HepG2-A16-CD81EGFP
Conditions: human, HepG2-A16-CD81EGFP cells; read-out: INHIBITION
Outline: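 Uninfected HepG2-A16-CD81EGFP cells, 3 × 10^3 per well, 1536-well, plated on prespotted compound at 10 μM final, parasite-free screening media added to match infected plates; puromycin 10 μM positive, DMSO 0.5% negative; run in parallel with 48 h PbLuc assay at 37 °C, 5% CO2; viability by CellTiter-Glo luminescence, normalized to controls.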

Compound	cytotoxicity at 10 µM
CC(C)NC(=O)N[C@H]1C[C@@H](Cc2cc(CN3CCOCC3)on2)C1(C)C	-5.5%
CC(=O)N1N=C(COc2ccc3c(c2)OCO3)OC1c1ccc(C)cc1 (stereo not given)	1.22%
COC(=O)CCCNC(=O)N1CCc2c([nH]c3ccc(Cl)cc23)C1	9.43%
COc1ccc(C[C@H]2CN(C(=O)c3cnoc3)CC[C@@H]2OC)cc1	4.09%
CCOCC1CN(C(=O)c2cnoc2C)Cc2cn(CC3CC3)nc21 (stereo not given)	17%
COCCN1CCCc2sc(C(=O)NCC3CCCO3)nc21 (stereo not given)	5.96%
CCOCc1ncn2c1CN(S(=O)(=O)c1ccc(OC)cc1)CC2	0.199%
CCOCc1ncn2c1CN(S(=O)(=O)c1ccc(C)cc1)CC2	-0.602%
Cc1cnc(CNC(=O)[C@@H]2CC[C@@H]3[C@@H](CCN3Cc3ccco3)O2)cn1	0.296%
CCCN(CC)C(=O)c1ncn2c1CN(C)S(=O)(=O)c1ccccc1-2	-152%
CCS(=O)(=O)N1CCC2(COCc3cnc(N4CCOCC4)nc32)C1 (stereo not given)	-4.92%
Cc1c(C)n(CC(O)CN2CCCCCC2)c2c(Cl)cccc12 (stereo not given)	-21.9%
O=C(NCCN1CCOCC1)c1nc(-c2ccc3[nH]ccc3c2)no1	-7.53%
CC1(C)CC(=O)c2cnc3nc(N4CCCCC4)nc(O)c3c2C1	-0.0124%
CCc1cnc2c(c1Nc1ccc(OC)cc1)c(=O)n(C)c(=O)n2C	4.26%
Cc1cc(O)c(OCC(=O)/N=c2\[nH]cc(C)s2)cn1	-12.4%
COCCNC(=O)c1ccc2c(=O)n3c(nc2c1)CCN(C)CC3	-1.02%
O=S(=O)(c1cn[nH]c1)N1C[C@@H](O)[C@H](N2CCc3ccccc3C2)C1	-3.47%
O=C(c1ccc(-n2cccn2)nc1)N1CCCC(c2cnccn2)C1 (stereo not given)	4.32%
Cc1cc(C)nc(N2CCC(CNC(=O)c3cnccn3)CC2)n1	-26.1%
Cc1cc(N2CCCC2c2cc(Nc3cnccn3)nc(C)n2)ncn1 (stereo not given)	-14%
CN(C)C(=O)CN1CCCC(CCCc2ccccn2)(C(N)=O)C1 (stereo not given)	-23.2%
O=C(NCC1CC1)Nc1cnc2cc(Cl)ccc2c1O	-0.0788%
Cc1nn(C)c(C)c1NC(=O)CNC(c1ccc(F)cc1)C1CCC1 (stereo not given)	-1.65%
CCCC(NC(=O)c1ccccn1)c1nnc2ccccn12 (stereo not given)	-6.54%
CC(C)S(=O)(=O)C(C)C(=O)Nc1ccc2oc(C3CC3)nc2c1 (stereo not given)	1.77%
CN(CCOc1ccccc1Cl)S(=O)(=O)N1CCOCC1	-3.51%
Cc1ccc(CC(=O)NCC(O)c2cc(Cl)cc(Cl)c2)cn1 (stereo not given)	-3.69%

Compound	cytotoxicity at 10 µM
Cc1cc(CN(C)C(=O)Nc2cnc3c(c2)c(C)nn3C)no1	3.77%
CC(C)c1ccc(OCCC(=O)N(C)CC(N)=O)cc1	6.77%
CNC(=O)C1CCCCN1C(=O)c1csc(-c2ccccc2)n1 (stereo not given)	2%
CCCN(CCC)S(=O)(=O)NC(C)C(=O)N(C)C (stereo not given)	-0.237%
CC(C)c1nc(CSc2nnc(-c3cccs3)n2CC(N)=O)no1	-142%
Cc1nc(S(=O)(=O)N2CCCCc3ccccc32)cn1C	-2.38%
Cc1ncc(C(=O)Nc2cncnc2N(C)C)c(Cl)c1Cl	0.776%
CCCc1n[nH]c(C2CN(CC(=O)N(C)Cc3ccco3)CCO2)n1 (stereo not given)	-4.84%
c1nc(-c2nc(C3CCOC3)no2)cs1 (stereo not given)	6.18%
c1csc(-c2cc(CN3CCN(c4nccs4)CC3)no2)c1	13.2%
CN(C)c1cc2c(nn1)CCN(C(=O)Cc1ccc3c(c1)CCO3)C2	5.71%
O=C(NCCNc1ncccn1)N1CC=C(c2ccccc2)CC1	12.6%
O=C(Cc1ccon1)NC1CC2(CCC2)Oc2ccccc21 (stereo not given)	-6.71%
COC(=O)N1CCC(Nc2cccc(F)c2C(C)=O)CC1	12.7%
Cc1cnn(C2CN(c3nc(C)cc(N(C)C)n3)C2)c1	-5.12%
Cc1ccc(CCNC(=O)NCc2cccc(OC(F)F)c2)cn1	-2.66%
O=C(NCc1ccccn1)NCC(c1ccco1)N1CCCCC1 (stereo not given)	-2.93%
Cc1cnn(CC2CN(CCS(=O)(=O)C(F)(F)F)CCO2)c1 (stereo not given)	2.5%
Cc1cn(CC(=O)NC2CCN(CC3CC3)CC2)c2ccccc12	0.951%
Cc1cnc(NC(=O)N2CCOCC2)s1	-1.14%
CCN(C(=O)COc1nc(Cc2ccc(F)cc2)no1)C1CC1	5.09%
Cc1ncncc1C(=O)NCCN1CCC(C)CC1	-8.76%
Cc1ncsc1CCN1CCC(N(C)Cc2noc(C(C)C)n2)C1 (stereo not given)	2.17%
OCC1CCCN1c1cc(NCc2cc3ccccc3o2)ncn1 (stereo not given)	7.53%
CN1CCC(NC(=O)CCCc2cc(Cl)sc2Cl)C1=O (stereo not given)	-2.46%
CCCc1cc(N2CCCC2Cn2nc(C)cc2C)n2ncnc2n1 (stereo not given)	2.48%
CCN(C(=O)CNc1cc(C)c(F)cc1C(N)=O)C1CC1	2.14%
